Reference: ChEMBL document CHEMBL1687758, “Azithromycin alters macrophage phenotype and pulmonary compartmentalization during lung infection with Pseudomonas” (2010)
Calls of active or inactive are those of the source. The calls are words filed in the database; no cut-off is given here.

What was measured:
[1] = tested on: Mus musculus; test: Immunomodulatory activity in Pseudomonas aeruginosa M57-15 infected C57BL/6 mouse lung assessed as CD11b+c- cell expression level in lung lavage fluid at 0.16 g/kg, po measured after 14 days by flow cytometry (reference value: 1.15 +/- 0.62 %); format: functional
In short: (§1)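 Oral gavage of 0.16 g/kg daily (2% methylcellulose vehicle) began 4 days before intratracheal bead infection (1 × 105 to 2 × 10^5 CFU). On days 3, 7 and 14, cells were taken from lavage (0.3 mM EDTA buffer) and from collagenase/DNase lung digest (1 h, 37°C). Cells were stained for CD11b, CD11c, Gr-1, CD4, CD80, MHC-II and MR, with more than 50,000 events acquired. Counts were gated percent × manual cell count.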

[2] = tested on: Mus musculus; test: Immunomodulatory activity in Pseudomonas aeruginosa M57-15 infected C57BL/6 mouse lung assessed as CD11b+c+ cell expression level in lung lavage fluid at 0.16 g/kg, po measured after 3 days by flow cytometry (reference value: 2.38 +/- 0.75 %); format: functional; in short: as §1
[3] = tested on: Mus musculus; test: Immunomodulatory activity in Pseudomonas aeruginosa M57-15 infected C57BL/6 mouse lung assessed as CD11b+c+ cell expression level in lung lavage fluid at 0.16 g/kg, po measured after 7 days by flow cytometry (reference value: 1.51 +/- 1.53 %); format: functional; in short: as §1
[4] = tested on: Mus musculus; test: Immunomodulatory activity in Pseudomonas aeruginosa M57-15 infected C57BL/6 mouse lung assessed as CD11b+c+ cell expression level in lung lavage fluid at 0.16 g/kg, po measured after 14 days by flow cytometry (reference value: 5.42 +/- 5.34 %); format: functional; in short: as §1
[5] = tested on: Mus musculus; test: Immunomodulatory activity in Pseudomonas aeruginosa M57-15 infected C57BL/6 mouse lung assessed as CD11b-c+ cell expression level in lung lavage fluid at 0.16 g/kg, po measured after 3 days by flow cytometry (reference value: 47.01 +/- 33.74 %); format: functional; in short: as §1
[6] = tested on: Mus musculus; test: Immunomodulatory activity in Pseudomonas aeruginosa M57-15 infected C57BL/6 mouse lung assessed as CD11b-c+ cell expression level in lung lavage fluid at 0.16 g/kg, po measured after 7 days by flow cytometry (reference value: 72.59 +/- 16.30 %); format: functional; in short: as §1
[7] = tested on: Mus musculus; test: Immunomodulatory activity in Pseudomonas aeruginosa M57-15 infected C57BL/6 mouse lung assessed as CD11b-c+ cell expression level in lung lavage fluid at 0.16 g/kg, po measured after 14 days by flow cytometry (reference value: 72.38 +/- 13.69 %); format: functional; in short: as §1
[8] = tested on: Mus musculus; test: Immunomodulatory activity in Pseudomonas aeruginosa M57-15 infected C57BL/6 mouse lung assessed as increase of mannose receptor expression in lung digest at 0.16 g/kg, po measured after 7 days by flow cytometry; format: functional, organism-based; in short: as §1
[9] = tested on: Mus musculus; test: Immunomodulatory activity in Pseudomonas aeruginosa M57-15 infected C57BL/6 mouse lung assessed as up-regulation of CCR7 expression in CD11+ Gr1- cells in lung digest at 0.16 g/kg, po measured after 7 days by flow cytometry; format: functional, organism-based; in short: as §1
[10] = tested on: Mus musculus; test: Immunomodulatory activity in Pseudomonas aeruginosa M57-15 infected C57BL/6 mouse lung assessed as up-regulation of MHC2 expression in CD11+ Gr1- cells in lung digest at 0.16 g/kg, po measured after 7 days by flow cytometry; format: functional, organism-based; in short: as §1
[11] = tested on: Mus musculus; test: Immunomodulatory activity in Pseudomonas aeruginosa M57-15 infected C57BL/6 mouse lung assessed as increase of mannose receptor expression in CD11b+ Gr1+ cells in lung digest at 0.16 g/kg, po measured after 7 days by flow cytometry; format: functional, organism-based; in short: as §1
[12] = tested on: Mus musculus; test: Immunomodulatory activity in Pseudomonas aeruginosa M57-15 infected C57BL/6 mouse lung assessed as increase of MHC2 expression in CD11b+ Gr1+ cells in alveolar space at 0.16 g/kg, po measured after 7 days by flow cytometry; format: functional, organism-based; in short: as §1
[13] = tested on: Mus musculus; test: Immunomodulatory activity in Pseudomonas aeruginosa M57-15 infected C57BL/6 mouse lung assessed as increase of CD80 expression in CD11b+ Gr1+ cells in alveolar space at 0.16 g/kg, po measured after 7 days by flow cytometry; format: functional, organism-based; in short: as §1
[14] = tested on: Mus musculus; test: Immunomodulatory activity in Pseudomonas aeruginosa M57-15 infected C57BL/6 mouse lung assessed as increase of mannose receptor expression in CD11b+ Gr1+ cells in alveolar space at 0.16 g/kg, po measured after 7 days by flow cytometry; format: functional, organism-based; in short: as §1
[15] = tested on: Mus musculus; test: Immunomodulatory activity in Pseudomonas aeruginosa M57-15 infected C57BL/6 mouse lung assessed as decrease of IL-10 production in CD11b+ cells in lung digest at 0.16 g/kg, po measured after 7 days by flow cytometry; format: functional, organism-based
In short: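 Lung digest cells (2 × 106) were stimulated for 4 h with 50 ng/ml PMA and 500 ng/ml ionomycin plus 10 μg/ml brefeldin A. They were surface-stained for CD11b/CD11c, fixed in 4% formalin, permeabilized with 0.05% saponin, Fc-blocked, and stained for intracellular TNF-α and IL-10 for flow cytometry. Mice were dosed at 0.16 g/kg by daily oral gavage from 4 days before infection.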

[16] = tested on: Mus musculus; test: Immunomodulatory activity in Pseudomonas aeruginosa M57-15 infected C57BL/6 mouse lung assessed as decrease of TNFalpha production in CD11b+ cells in lung lavage fluid at 0.16 g/kg, po measured after 7 days by flow cytometry; format: functional, organism-based
In short: (§2)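 The first 1-ml lavage wash was frozen at −80°C. Samples diluted 5-fold were incubated 3 h at room temperature with capture beads for a cytometric bead array (IL-12p70, CCL2, TNF-α, IL-10, IFN-γ, IL-6) plus a PE-conjugated detection antibody. Fluorescence was read by flow cytometry against standard curves. Mice had daily oral 0.16 g/kg from 4 days before intratracheal infection.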

[17] = tested on: Mus musculus; test: Immunomodulatory activity in Pseudomonas aeruginosa M57-15 infected C57BL/6 mouse lung assessed as decrease of IL-6 production in CD11b+ cells in lung lavage fluid at 0.16 g/kg, po measured after 7 days by flow cytometry; format: functional, organism-based; in short: as §2
[18] = tested on: Mus musculus; test: Immunomodulatory activity in Pseudomonas aeruginosa M57-15 infected C57BL/6 mouse lung assessed as decrease of CCL2 production in CD11b+ cells in lung lavage fluid at 0.16 g/kg, po measured after 7 days by flow cytometry; format: functional, organism-based; in short: as §2
[19] = tested on: Mus musculus; test: Immunomodulatory activity in Pseudomonas aeruginosa M57-15 infected C57BL/6 mouse lung assessed as decrease of IL-10 production in CD11b+ cells in lung lavage fluid at 0.16 g/kg, po measured after 7 days by flow cytometry; format: functional, organism-based; in short: as §2
[20] = tested on: Mus musculus; test: Immunomodulatory activity in Pseudomonas aeruginosa M57-15 infected C57BL/6 mouse lung assessed as decrease of IFN-gamma production in CD11b+ cells in lung lavage fluid at 0.16 g/kg, po measured after 7 days by flow cytometry; format: functional, organism-based; in short: as §2
[21] = tested on: Mus musculus; test: Immunomodulatory activity in Pseudomonas aeruginosa M57-15 infected C57BL/6 mouse lung assessed as decrease of IL-12p70 production in CD11b+ cells in lung lavage fluid at 0.16 g/kg, po measured after 7 days by flow cytometry; format: functional, organism-based; in short: as §2
[22] = tested on: Mus musculus; test: Immunomodulatory activity in Pseudomonas aeruginosa M57-15 infected C57BL/6 mouse lung assessed as increase of total cells in lung digest at 0.16 g/kg, po measured by flow cytometry
[23] = tested on: Mus musculus; test: Immunomodulatory activity in Pseudomonas aeruginosa M57-15 infected C57BL/6 mouse lung assessed as increase of arginase activity in lung digest at 0.16 g/kg, po measured after 7 days

Activity [8]: Active | Activity [23]: Active
SMILES: CC[C@H]1OC(=O)[C@H](C)[C@@H](O[C@H]2C[C@@](C)(OC)[C@@H](O)[C@H](C)O2)[C@H](C)[C@@H](O[C@@H]2O[C@H](C)C[C@H](N(C)C)[C@H]2O)[C@](C)(O)C[C@@H](C)CN(C)[C@H](C)[C@@H](O)[C@]1(C)O [AZITHROMYCIN]
Activity [1]: 2.24% | Activity [2]: 2.37% | Activity [3]: 21.67% | Activity [4]: 5.25% | Activity [5]: 34.84% | Activity [6]: 38.47% | Activity [7]: 46.16% | Activity [9]: Active | Activity [10]: Active | Activity [11]: Active | Activity [12]: Active | Activity [13]: Active | Activity [14]: Active | Activity [15]: inactive | Activity [16]: Active | Activity [17]: Active | Activity [18]: Active | Activity [19]: inactive | Activity [20]: inactive | Activity [21]: inactive | Activity [22]: Active
